Runt-CBFb FRET: Runt domain-CBFb interaction inhibition | Cerulean-Runt/Venus-CBFb FRET ratio 530/480, 1 h | 0.46% of 220,000 active | AID 1496 | inhibition, % at 20 µM | Q01196+Q13951;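 active = inhibition over about 50% at 20 µM in the single-dose screen, limit read from the data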
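Measured by: fluorescence energy transfer, 422 nm excitation, 530/480 nm emission; Assay system: Cerulean-Runt domain; Medium: Tris pH 7.5 buffer with BSA; Measure: loss of energy transfer signal; Controls: 5 µM unlabeled CBFb as full-inhibition high control; Incubation: protein complex preformed 1 h, compound exposure 1 h, room temperature, dark.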
RanGTP-Imp inh: disruptors of Ran-importin-beta complex formation – biochemical, FRET, CFP-Ran, YFP-importin-beta, homogeneous, primary screen. 1.1% of 300,000 active. cell-free CFP-Ran/YFP-importin-beta FRET ratio. inhibition, % (test concentration not listed);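 active = more than half of the replicate wells show a fall in the fluorescence ratio signal beyond about 16%, limit read from the data, passing the limit was not always enough; inconclusive = exactly half of the replicate wells pass the set limit; inactive = fewer than half of replicates pass the limit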
Runt-SMMHC FRET: inhibitors of human RUNX1 Runt domain binding to CBFb-SMMHC; 0.74% of 220,000 active; AID 1434; Q01196+Q13951; inhibition, % at 20 µM; Cerulean-Runt/Venus-CBFb-SMMHC FRET ratio 530/480, 1 h;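 active = mean inhibition across duplicate retests at 20 µM reaching about 50%, limit read from the data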;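 note: inhibitors lower the FRET ratio by blocking Runt binding to CBFb-SMMHC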
Hck-Nef inh: human Hck-Nef kinase inhibition; inhibition, % at 20 µM; AID 463187; Recombinant Hck-YEEI plus Nef, Z-Lyte FRET kinase assay; P08631; 0.68% of 220,000 active;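 active = Hck-Nef kinase inhibition above about 50%, limit read from the data; inactive = inhibition below that limit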
Target sequence (P08631 whole entry, looked up): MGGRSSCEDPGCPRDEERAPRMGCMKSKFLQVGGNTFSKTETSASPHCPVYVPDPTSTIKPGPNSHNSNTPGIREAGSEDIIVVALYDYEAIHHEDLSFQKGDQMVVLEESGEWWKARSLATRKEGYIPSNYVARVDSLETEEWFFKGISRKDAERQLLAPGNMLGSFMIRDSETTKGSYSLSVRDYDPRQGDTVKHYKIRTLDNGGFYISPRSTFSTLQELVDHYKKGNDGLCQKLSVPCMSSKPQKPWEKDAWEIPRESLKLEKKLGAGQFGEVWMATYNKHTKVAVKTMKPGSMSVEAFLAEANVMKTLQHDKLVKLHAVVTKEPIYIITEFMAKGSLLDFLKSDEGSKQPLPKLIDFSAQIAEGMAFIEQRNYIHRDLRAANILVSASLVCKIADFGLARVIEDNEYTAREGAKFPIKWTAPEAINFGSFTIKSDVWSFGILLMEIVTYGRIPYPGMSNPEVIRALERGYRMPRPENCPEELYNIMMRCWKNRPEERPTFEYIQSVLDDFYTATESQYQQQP
Hck-Nef confirm: Hck-Nef kinase inhibition, confirmation; Recombinant Hck-YEEI:Nef, Z-Lyte FRET kinase assay; shares compounds with Hck-Nef inh; 28% of 1,300 active; calls only at 10 µM;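 active = average inhibition of at least 50%, with Z-scores no higher than 3 in both the phospho-tyrosine peptide and fluorescence counterscreens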
Each line names hits and unclear results; the compound was inactive in the other large screens (follow-up assays come after a bar, where shown). A selection: hits, their analogues and other compounds. The true share with any hit is near 1.9%.

CCCCn1c(N)c(S(=O)(=O)c2ccc(C)cc2)c2nc3ccccc3nc21	none
CCCc1nc(SCC(=O)N2CCCCCC2)c2c(=O)n(C)c(=O)n(C)c2n1	none (no result: Runt-CBFb FRET, Runt-SMMHC FRET, Hck-Nef inh)
O=C1NN(c2cccc(Br)c2)C(=O)/C1=C/c1ccc(-c2cc([N+](=O)[O-])ccc2O)o1	Hck-Nef inh 98 | Hck-Nef confirm active
Cc1ccc(-n2nc(-c3ccco3)cc2C(=O)O)c(C)c1	Hck-Nef inh 55 | Hck-Nef confirm inactive
CCc1cc(=O)n2c([nH]c3ccccc32)c1C#N	none
CCc1cc(=S)n2c([nH]c3ccccc32)c1C#N	Hck-Nef inh 71 | Hck-Nef confirm inactive
Cc1cc2sc3ccccc3c(=O)c2c(C)c1O	RanGTP-Imp inh inconclusive
O=c1c(C(c2ccccc2)c2c(O)sc3ccccc3c2=O)c(O)sc2ccccc12	RanGTP-Imp inh 19, Hck-Nef inh 68 | Hck-Nef confirm active
Cc1c(C)c2cc(Cl)c(O)c(CN3CCCCC3)c2oc1=O	RanGTP-Imp inh inconclusive, Runt-SMMHC FRET 89, Hck-Nef inh 67 | Hck-Nef confirm inactive
Cn1nc(Oc2ncc(C(F)(F)F)cc2Cl)cc1C(F)(F)F	RanGTP-Imp inh inconclusive, Hck-Nef inh 54 | Hck-Nef confirm inactive
CN1CCN(c2nc3c(c(=O)n(C)c(=O)n3C)n2Cc2ccccc2F)CC1	none (no result: Runt-CBFb FRET, Runt-SMMHC FRET, Hck-Nef inh)
CN1CCN(NC(=O)c2cc(-c3ccc(Cl)s3)nc3ccccc23)CC1	none (no result: Runt-CBFb FRET, Runt-SMMHC FRET, Hck-Nef inh)
COc1ccc2[nH]c(O)c(N=NC(=O)Cc3cccs3)c2c1	Hck-Nef inh 51 | Hck-Nef confirm inactive
Cc1ccn2c(=O)nc(SCC(=O)NCCc3ccccc3)nc2c1	none (no result: Runt-CBFb FRET, Runt-SMMHC FRET, Hck-Nef inh)
COC(=O)Cn1c2ccccc2c2nc3ccccc3nc21	none (no result: Runt-CBFb FRET, Runt-SMMHC FRET, Hck-Nef inh)
CCN(CC)c1ccc(/C=N/n2nnnc2N)c(O)c1	Hck-Nef inh 57 | Hck-Nef confirm inactive
O=C(N=C1SC2CS(=O)(=O)CC2N1Cc1ccccc1Cl)C1CC1 (stereo unspecified)	none (no result: Runt-CBFb FRET, Runt-SMMHC FRET, Hck-Nef inh)
Nc1cc(-c2ccccc2)nn1Cc1ccccc1	RanGTP-Imp inh 32
Cc1ccc2cc3c(NC(=O)C(C)C)nn(C)c3nc2c1	none
COc1cccc2cc(C(=O)NC3CC4CCC3C4)oc12 (stereo unspecified)	RanGTP-Imp inh 26 (no result: Runt-CBFb FRET, Runt-SMMHC FRET, Hck-Nef inh)
O=C(O)c1cc(-c2ccco2)nn1-c1cccc(Cl)c1	Hck-Nef inh 52 | Hck-Nef confirm inactive
CCOC(=O)c1cnc2ccc(OCC)cc2c1N1CCN(c2ccccc2OC)CC1	Hck-Nef inh 77 | Hck-Nef confirm active
CC(C(=O)NC(=O)NC1CCCCC1)N(C)CC(=O)Nc1ccc(F)c(F)c1F (stereo unspecified)	none (no result: Runt-CBFb FRET, Runt-SMMHC FRET, Hck-Nef inh)
O=C1C=CC(O)(c2cc(=O)c3c(O)cc(O)cc3o2)C=C1	Hck-Nef inh 53 | Hck-Nef confirm inactive
Cn1c(-c2c(N)n(CCc3ccccc3)c3nc4ccccc4nc23)nc2ccccc21	none
NC(=S)n1[nH]c(-c2ccc([N+](=O)[O-])cc2)c(N=Nc2ccc(Cl)cc2)c1=O	Hck-Nef inh 71 (no result: RanGTP-Imp inh) | Hck-Nef confirm active
CCOC(=O)c1cc(C(=O)Nc2ccc(C)c(F)c2)nn1C	Hck-Nef inh 106 | Hck-Nef confirm inactive
Cc1ccc(N=Cc2nc(-c3ccc(C)cc3)oc2O)cc1	none
COc1ccccc1NC(=O)CCNC(=O)c1ccc(C)cc1	none (no result: Runt-CBFb FRET, Runt-SMMHC FRET, Hck-Nef inh)
O=C(C[n+]1cccc(Br)c1)c1ccc(-c2ccccc2)cc1	none (no result: Runt-CBFb FRET, Runt-SMMHC FRET, Hck-Nef inh)
O=C(NC(NNc1ccc([N+](=O)[O-])cc1)(C(F)(F)F)C(F)(F)F)c1ccccc1Cl	RanGTP-Imp inh 23
CCN(C(=O)c1cc2c(=O)n3cccc(C)c3nc2n1CCCOC)C1CCCCC1	none (no result: Runt-CBFb FRET, Runt-SMMHC FRET, Hck-Nef inh)
COc1ccc2nc(C)cc(SCC(=O)N/N=C/c3cccc4ccccc34)c2c1	Hck-Nef inh 91 | Hck-Nef confirm inactive
COC(=O)CCCC1=CC2=CC(=O)C(C)(OC(=O)c3cccs3)C(=O)C2=CN1Cc1ccc2c(c1)OCO2 (stereo unspecified)	Hck-Nef inh 53 | Hck-Nef confirm inactive
CC(=O)C1C(c2ccc3ncccc3c2)NC(=O)NC1(O)C(F)(F)F (stereo unspecified)	Hck-Nef inh 52 | Hck-Nef confirm inactive
CC(=O)c1c(N2CCN(C)CC2)nc(=S)n(Cc2ccccc2)c1C	Runt-CBFb FRET 62.5, RanGTP-Imp inh inconclusive, Runt-SMMHC FRET 82.9
CCC(=O)OC1(C)C(=O)C=C2C=C(c3ccsc3)OC=C2C1=O (stereo unspecified)	Hck-Nef inh 65 | Hck-Nef confirm active
N#CCCN(C(=O)Nc1ccccc1)c1ccccc1	none
CCn1c(C)c(C(C)=O)c(N2CCN(c3cccc(Cl)c3)CC2)nc1=S	RanGTP-Imp inh 28.5
Cc1ccc(N2CCN(/N=C/c3sccc3C)CC2)cc1	RanGTP-Imp inh inconclusive
CCc1ccccc1NC(=S)N(CCN1CCCCC1)Cc1ccco1	none
Cc1nc(NC(=O)c2ccccc2)sc1-c1csc(Nc2ccc(C(=O)O)cc2)n1	Hck-Nef inh 93 | Hck-Nef confirm inactive
O=C1COc2ccc(-c3csc(NCCc4ccccc4)n3)cc2N1	Hck-Nef inh 128 | Hck-Nef confirm active
COc1ccc(C)cc1NC(=O)c1cc2c(=O)n3ccccc3nc2n1C	Runt-SMMHC FRET 92 (no result: RanGTP-Imp inh)
O=C(/C=C/c1ccc(Br)o1)Nc1nnc(C2CC2)s1	Hck-Nef inh 57 | Hck-Nef confirm active
COc1ccc(C2CC(c3ccccc3)=NN2C(=O)CCC(=O)O)cc1 (stereo unspecified)	none (no result: Runt-CBFb FRET, Runt-SMMHC FRET, Hck-Nef inh)
O=C(/C=C/c1cn(CC(O)CN2CCCCC2)c2ccccc12)c1ccccc1 (stereo unspecified)	none
CC(C)C(NC(N)=O)C(=O)NC1CCCCC1 (stereo unspecified)	none
N#C/C(=C\c1ccc(OC(=O)c2ccc(Cl)s2)cc1)c1nc2ccccc2[nH]1	Hck-Nef inh 56 | Hck-Nef confirm active
COc1cc(/C=C/c2ccc3cccc(OC)c3n2)c(O)c([N+](=O)[O-])c1	Hck-Nef inh 69 | Hck-Nef confirm active
CC(=O)c1ccc2c(c1)C1C=CCC1C(c1ccncc1)N2 (stereo unspecified)	none
CCc1ccc(C2NC(=S)NC3=C2C(=O)CC(C)(C)C3)cc1 (stereo unspecified)	RanGTP-Imp inh inconclusive
COc1ccc(-n2cnc3cc(NCc4ccccn4)ccc32)cc1	none
CCOC(=O)c1c(NC(=O)N/N=C/c2ccc(O)c(OC)c2)sc(C(C)=O)c1C	Hck-Nef inh 61 | Hck-Nef confirm inactive
Clc1ccc(N2CCN(Cc3ccco3)CC2)cc1	none (no result: Runt-CBFb FRET, Runt-SMMHC FRET, Hck-Nef inh)
O=S(=O)(NCc1ccccc1)NCc1ccc(Cl)cc1Cl	none (no result: Runt-CBFb FRET, Runt-SMMHC FRET, Hck-Nef inh)
COc1ccc(CCC(=O)NCC23CC4CC(CC(C4)C2)C3)cc1	none (no result: Runt-CBFb FRET, Runt-SMMHC FRET, Hck-Nef inh)
N#CC1=C(N)C(C#N)(C#N)C(c2ccncc2)C2CN(C(=O)OCc3ccccc3)CC=C12 (stereo unspecified)	none
